From PubChem
SIAE primary: blocks human sialic acid acetylesterase | SIAE FP-Rh probe binding, fluorescence polarization | inhibition, % at 9.66 µM | 0.69% of 370,000 active | AID 1053197;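 active = inhibition above a cutoff: mean of compounds within the control limits plus 3 SD of those, cut at about 17% in these data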;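 note: 0% = plate median of compound wells and 100% = probe without SIAE protein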
PRMT1 inh: PRMT1 (human) inhibition, primary screen | recombinant PRMT1, activity-based probe fluorescence polarization | inhibition, % at 2.79 µM | 1.3% of 370,000 active | Q99873;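 active = inhibition above about 21% made by adding two undisclosed values, limit read from the data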
Target sequence (Q99873 whole entry, looked up): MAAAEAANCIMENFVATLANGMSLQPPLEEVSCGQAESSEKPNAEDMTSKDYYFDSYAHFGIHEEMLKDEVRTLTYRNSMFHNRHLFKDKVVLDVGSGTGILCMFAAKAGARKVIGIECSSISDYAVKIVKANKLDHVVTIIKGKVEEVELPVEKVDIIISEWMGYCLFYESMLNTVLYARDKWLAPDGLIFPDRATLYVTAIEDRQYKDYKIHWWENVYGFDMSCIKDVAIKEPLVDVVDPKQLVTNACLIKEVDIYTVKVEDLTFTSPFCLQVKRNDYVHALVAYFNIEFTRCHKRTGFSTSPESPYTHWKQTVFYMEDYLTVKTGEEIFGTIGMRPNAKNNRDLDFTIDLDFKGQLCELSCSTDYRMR
JMJD2C inh: inhibitors of human GASC-1 (JMJD2C) demethylase | Q9H3R0 | GST-JMJD2C(1-420) H3K9me3 demethylation, DELFIA europium | inhibition, % at 2.35 µM | 0.069% of 330,000 active | AID 2099;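 active = more than half of a compound's replicate wells show inhibition beyond 50%, single wells judged on their own value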;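 note: signal counts dimethyl H3K9 product captured on neutravidin plate; 0% = median of DMSO wells and 100% = 0.3 times that DMSO median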
ABHD4 inh: inhibits mouse alpha/beta hydrolase domain 4; inhibition, % at 8.92 µM; purified mABHD4, FP-Rh probe fluorescence polarization; Q8VD66; AID 720543; 0.54% of 370,000 active;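 active = inhibition exceeding the mean over every tested compound plus 3 SD, cut at about 30% in these data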;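 note: 0% = plate median of compound wells and 100% = S159A mutant with DMSO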
Target sequence (Q8VD66 whole entry, looked up, the tested form may be a part): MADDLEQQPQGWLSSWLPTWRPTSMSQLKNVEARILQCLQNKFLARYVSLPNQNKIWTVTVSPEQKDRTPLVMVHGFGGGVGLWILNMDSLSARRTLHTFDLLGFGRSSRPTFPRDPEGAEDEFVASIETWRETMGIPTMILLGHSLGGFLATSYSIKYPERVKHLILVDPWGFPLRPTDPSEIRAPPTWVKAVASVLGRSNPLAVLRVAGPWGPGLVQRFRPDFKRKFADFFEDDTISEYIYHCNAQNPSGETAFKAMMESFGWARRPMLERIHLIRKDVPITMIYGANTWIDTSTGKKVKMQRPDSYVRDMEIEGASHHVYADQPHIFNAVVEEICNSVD
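Material: mouse ABHD4 enzyme, wild type; Benchmarks: S159A mutant high control, sample median low control; Buffer or medium: HEPES pH 7.0, NaCl, Pluronic buffer; Signal: fluorescence polarization; Read-out: percent inhibition of probe binding, normalized to plate controls; Timing: pre-incubation 45 min, probe exposure 60 min, at 25 °C; Dosing: 8.92 µM, single dose.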
HTRA1 inh: inhibitors of human serine peptidase HTRA1 | Q92743 | recombinant HTRA1, FP-rhodamine activity-based probe, fluorescence polarization | inhibition, % at 5.96 µM | 0.5% of 340,000 active; in the data active = inhibition above about 36%;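 note: 0% = enzyme with DMSO and 100% = wells lacking enzyme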
SIAE inh conf: confirmation of human SIAE inhibitors; SIAE FP-Rh activity-based probe, fluorescence polarization; 13% of 2,300 active; shares compounds with SIAE primary; inhibition, % at 9.66 µM; AID 1117263;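 active = mean inhibition of the replicates above the hit cutoff set in the primary screen, cut at about 17% in these data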;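 note: 0% = SIAE with DMSO and probe and 100% = probe without SIAE; inhibitors lower polarization as more probe stays unbound to SIAE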
The depositor's hits bear a star; · = no result given. In the library only some 2.4% were active in any assay of this set; here they are far more common.

SMILES | SIAE primary | PRMT1 inh | JMJD2C inh | ABHD4 inh | HTRA1 inh | SIAE inh conf
COc1ccccc1NC(=O)C1=C(C)Nc2nc(-c3cccs3)nn2C1c1cccnc1 (stereo unspecified) | 18.0* | 4.4 | -1.0 | -1.4 | -9.1 | 0.4
Cc1ccnc(NCc2cc(Cl)cc(Cl)c2O)c1 | 1.1 | 5.2 | · | -2.3 | 3.2 | ·
CCN1CCc2c(sc(NC(=S)NC(=O)c3ccc(Cl)cc3)c2C(N)=O)C1 | 17.6* | -1.6 | 8.0 | 8.2 | -0.5 | 0.6
O=C1C2C(C(=O)N1/N=C/c1cc([N+](=O)[O-])ccc1O)C1C=CC2C12CC2 (stereo unspecified) | -5.9 | -2.0 | 6.5 | 3.8 | 3.5 | ·
CCCCNc1c(-c2ccc(OC)c(SC3CCCCC3)c2)nc2cnccn12 | · | · | 0.5 | · | -2.5 | ·
COc1cc(NC(=O)[C@H]2O[C@@H](n3cnc4c(N)ncnc43)[C@H](O)[C@@H]2O)cc(OC)c1OC | 61.3* | -2.6 | · | 3.6 | · | 69.1*
CN(c1ccccc1)S(=O)(=O)c1cccc(C(=O)NCCc2ccc(O)c(O)c2)c1 | 17.4* | 14.1 | -16.7 | 27.9 | 24.7 | 2.3
N#Cc1sc2nc(C3CC3)cc(-c3ccccc3)c2c1N | -2.1 | 0.1 | 12.8 | 4.0 | -10.4 | ·
COc1ccc(OC(=O)COc2ccc(C)cc2)cc1 | -0.8 | 3.9 | 3.0 | -3.1 | -3.4 | ·
COc1ccc2c(c1)Cc1sc(NC(C)=O)nc1-2 | 6.8 | 8.9 | 18.5 | 3.5 | 3.1 | ·
CCOc1cccc(CNCCO)c1OCc1ccc(Cl)cc1Cl | -1.1 | -2.6 | -2.2 | 4.5 | -2.8 | ·
O=C(Nc1ccc(Cl)c(Cl)c1)c1cccc2c1-c1ccccc1C2=O | -2.5 | 0.8 | · | -2.8 | · | ·
O=C(N/N=C\c1c(O)ccc2ccccc12)c1ccc(Cn2cccn2)o1 | 23.8* | 2.2 | 13.3 | 28.1 | 17.8 | 1.5
Cc1[nH]c(C)c(S(=O)(=O)NCc2ccco2)c1C(=O)N1CCCCC1 | 18.8* | 1.1 | -0.7 | 2.0 | 8.2 | 11.3
Cc1ccc(C)c(NC(=O)c2ccc(CS(=O)(=O)Cc3ccccc3C)o2)c1 | 3.0 | -0.5 | · | -4.0 | · | ·
Nc1ncnc2c1ncn2[C@@H]1O[C@H](C(=O)NCc2ccc3c(c2)OCO3)[C@@H](O)[C@H]1O | 70.9* | 0.9 | · | 8.7 | · | 76.3*
Cc1ccc(S(C)(=O)=O)cc1C(=O)Nc1ccc(S(=O)(=O)Nc2nccs2)cc1 | 23.9* | 0.2 | 5.6 | 24.2 | 4.1 | 0.9
C=CCN(c1ccccc1C(=O)NCC(=O)O)S(=O)(=O)c1ccc(C)cc1 | -0.8 | -3.0 | -7.1 | 9.5 | -5.5 | ·
O=C(Cn1cnc2c(oc3ccccc32)c1=O)c1ccccc1 | 17.6* | -0.7 | 6.1 | -1.2 | 4.0 | -3.5
CCCCNS(=O)(=O)CC1NCc2cc(OC)ccc21 (stereo unspecified) | 6.7 | -5.3 | · | -1.6 | · | ·
Cc1ccc(S(=O)(=O)N(C)C)cc1NC(=O)c1sccc1Cl | 17.5* | -2.3 | -25.2 | -2.0 | -1.4 | -2.4
COc1ccc(N2C(=O)C(=O)/C(=C(/O)c3ccc(C)cc3)C2c2cccnc2)cc1 (stereo unspecified) | 21.2* | -2.8 | -0.7 | 6.9 | 2.3 | 3.5
CC(C)=NNc1cc([N+](=O)[O-])cc2c1C(=O)N(C)S2=O (stereo unspecified) | 17.2* | 13.3 | 1.0 | 4.9 | 4.5 | 0.6
CCN1CCN(C(=O)c2ccc(N3CC4CC(C3)c3cccc(=O)n3C4)c(NC(=O)c3cc(OC)cc(OC)c3)c2)CC1 (stereo unspecified) | 26.5* | 1.7 | 4.8 | 6.6 | -5.1 | 3.6
O=C(COC(=O)COc1ccc(Cl)cc1)Nc1ccc2c(c1)OCCO2 | 18.2* | 0.2 | 2.9 | 3.2 | 4.8 | 0.9
SMILES | SIAE primary | PRMT1 inh | JMJD2C inh | ABHD4 inh | HTRA1 inh | SIAE inh conf
Cc1ccc2nc3n(c(=O)c2c1)-c1cc2ccccc2cc1C(=O)NC3Cc1ccccc1 (stereo unspecified) | -33.1 | -1.3 | · | -31.8 | -76.5 | ·
O=C(NN=Cc1ccc(-c2ccccc2)cc1)c1cc(-c2ccc(Cl)cc2)n[nH]1 | -0.9 | -3.8 | · | -10.8 | · | ·
O=[N+]([O-])c1ccc2c(c1)C=C1CCCCC1(N1CCCC1)O2 (stereo unspecified) | 21.4* | -2.0 | 0.1 | -2.6 | 0.2 | -3.5
COc1ccc2c(c1)-c1nc(NC(=O)c3ccco3)sc1CC2 | 19.2* | -0.2 | 2.9 | -9.0 | -22.5 | -9.7
COC(=O)[C@H](CC(C)C)N1Cc2nnn(Cc3ccccc3)c2-c2cc(F)ccc2S1(=O)=O | 0.7 | -1.2 | · | -2.0 | · | ·
CC(=O)c1cc(-c2cnn(Cc3ccccc3)c2)c(=O)n2c1CCC2 | -5.4 | -5.6 | · | -2.0 | · | ·
CCOc1ccc(/C=C/C(=O)Nc2ccc(OC)cc2[N+](=O)[O-])cc1 | 3.5 | 0.6 | 1.8 | -8.8 | -7.9 | ·
O=C(O)CN1C(=O)C2C3C=CC(C2C1=O)C1C(=O)N(CC(=O)O)C(=O)C31 (stereo unspecified) | -6.8 | 5.1 | 0.7 | 4.5 | 1.5 | ·
Cc1ccc(C)c(C(=O)CN2Cc3ccccc3C2=O)c1 | 22.6* | -4.5 | -2.2 | 1.0 | 0.8 | -4.3
O=C(NC1CCCCC1)C(C1CC1)n1c(=O)c(-c2ccco2)nc2ccccc21 (stereo unspecified) | 0.1 | 8.9 | · | 3.5 | · | ·
NC(=O)C1CCN(c2nc(-c3ccc4c(c3)CCO4)cs2)CC1 | -15.3 | -3.4 | · | -2.7 | · | ·
O=C(Nc1cccc(S(=O)(=O)N2CCOCC2)c1)c1cn(-c2ccccc2)nc1-c1ccc(F)cc1 | 23.4* | -2.7 | -0.6 | 1.0 | 2.8 | -21.8
O=C(COC(=O)Cc1ccc(F)cc1)Nc1ccc2[nH]c(=O)[nH]c2c1 | 18.1* | -2.0 | 3.0 | 1.0 | 1.2 | 2.1
COc1ccc(NC(=O)C(Cl)=C(Cl)Cl)cn1 | 0.1 | -0.9 | 0.8 | -3.5 | -1.5 | ·
Cc1ccc(S(=O)(=O)Nc2ccccc2)cc1[N+](=O)[O-] | -4.4 | -2.0 | · | -1.6 | 0.6 | ·
O=C(NCC1CC1)c1ccc(Nc2nc3ccc(Br)cc3[nH]2)cc1 | 25.3* | 0.7 | 4.0 | 22.7 | -11.4 | 6.9
CNc1nc(N)c([N+](=O)[O-])c(Nc2ccccc2)n1 | -0.5 | -2.7 | · | -0.5 | · | ·
NC(=S)N/N=C/c1ccccc1 | 6.2 | 2.7 | 0.5 | 6.8 | 5.5 | ·
CCN(CC)CCOc1nc(C)nc2c1oc1ccccc12 | 17.7* | -3.1 | 3.0 | 0.4 | -3.3 | 2.7
CCCc1cc(=O)oc2c(CN3CCCC3)c(O)c(Cl)cc12 | 19.9* | -1.9 | -5.8 | 6.7 | 5.1 | 4.1
CCCCc1ccc(NC(=S)Nc2ccc(Nc3ccc(OC)cc3)cc2)cc1 | 26.9* | 10.3 | -7.4 | 24.8 | 30.5 | 12.9
Cc1cc(C)c2c(c1)/C(=N/NC(=S)Nc1ccc(F)cc1)CCC2 | 19.5* | -2.1 | 3.6 | 11.8 | 3.0 | 3.8
Cc1ccccc1C(=O)/C=C1\NC(=O)CS1 | 17.3* | -1.4 | 3.7 | -0.3 | 0.7 | 2.1
COc1cc(C2c3c([nH]c(=O)[nH]c3=O)Nc3ccc4ccccc4c32)ccc1O (stereo unspecified) | 30.5* | -1.4 | 14.0 | 14.9 | 8.4 | 37.3*
